Like-named read-outs stand apart in the source and are kept apart here.
What was measured:
PahP = experiment: SPR, PAHs injected over PahP sensor chip; assay type: binding, Cycloclasticus sp. P1; settings: read-out: KD of PahP for PAH
PahS = experiment: SPR, PAHs injected over PahS sensor chip; assay type: binding, Cycloclasticus sp. P1; settings: read-out: KD of PahS for PAH, 20°C
In short: (§1)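 Biacore T200 SPR. The PahS protein, at 30 μg/mL in 10 mM sodium acetate (pH 5.5), was covalently immobilised on an L1 chip by primary amine coupling. Each PAH was diluted to 50 μM in PBS running buffer containing 5% DMSO. It was injected for 120 s at 30 μL/min. PAH-free running buffer served as the negative control.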

[1] = target: mutated PahP (Tyr42‒Gly42, Leu135‒Ala135, Tyr-215‒Ala215, Leu-254‒Ala254); experiment: SPR, PAHs on site-mutated PahP; assay type: binding, Cycloclasticus sp. P1; settings: range over mutated PahP and five PAHs
In short: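 Biacore T200 SPR. PahP protein was diluted in 10 mM sodium acetate (pH 5.5) and amine-coupled to a CM5 chip. PAHs were diluted to 50 μM in PBS running buffer with 5% DMSO. They were injected over the PahP surface for 120 s at 30 μL/min. Running buffer without PAH was the negative control.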

[2] = target: mutated PahS (Leu370‒Ala370, Leu444‒Ala444, Ala452‒Gly452); experiment: SPR, PAHs on site-mutated PahS; assay type: binding, Cycloclasticus sp. P1; settings: range over three mutated proteins and five PAHs
In short: as §1

[3] = target: PahR (Cycloclasticus sp. P1); experiment: SPR
[4] = target: PahP (Cycloclasticus sp. P1); experiment: SPR
[5] = target: PahK (Cycloclasticus sp. P1); experiment: SPR
[6] = target: PahP (Cycloclasticus sp. P1); experiment: SPR; remark: listed apart in the source
[7] = target: PahP (Cycloclasticus sp. P1); experiment: SPR; remark: listed apart in the source
[8] = target: PahP and PahR of the PahK-PahP and PahK-PahR reporter cells; experiment: FRET or BRET
PahP binding to PahS = experiment: SPR, PahP bound to PAH in advance, injected over PahS sensor chip; parameters: species or system Cycloclasticus sp. P1; settings: PahP binds PAH first
[9] = target: PahP-YFP (Cycloclasticus sp. P1); experiment: FRET or BRET

| Compound | Kd (PahP) | Kd (PahS) | KD of site-mutated PahP with PAHs [1] | KD of the mutated PahS proteins with PAHs [2] | other results |
| --- | --- | --- | --- | --- | --- |
| c1ccc2cc3ccccc3cc2c1 [anthracene] | 41 nM | 21.7 nM | 10^−3 to 10^−4 M | 10^−3 to 10^−4 M | – |
| PahK (natural protein) | – | – | – | – | Kd [3]: 0.0189 µM; Kd [4]: 9.8 nM |
| c1ccc2ccccc2c1 [naphthalene] | 5.3 nM | 14.6 nM | 10^−3 to 10^−4 M | 10^−3 to 10^−4 M | – |
| PahS (natural protein) | – | – | – | – | Kd [3]: 119 µM; Kd [4]: 92 nM; Kd [5]: 174 µM; Kd [6]: 2.97 nM; Kd [7]: 2.12 nM |
| CFP-PahK (natural protein) | – | – | – | – | FRET efficiency [8]: 16.7 to 21.4% |
| c1cc2ccc3cccc4ccc(c1)c2c34 [pyrene] | 14.4 nM | 21.1 nM | 10^−3 to 10^−4 M | 10^−3 to 10^−4 M | binding affinity of PahP with PahS compared to that without PAH (PahP binding to PahS): lowered |
| c1ccc2c(c1)ccc1ccccc12 [phenanthrene] | 19.6 nM | 21.4 nM | 10^−3 to 10^−4 M | 10^−3 to 10^−4 M | binding affinity of PahP with PahS compared to that without PAH (PahP binding to PahS): lowered |
| c1ccc2c(c1)Cc1ccccc1-2 [fluorene] | 17.4 nM | 179 nM | 10^−3 to 10^−4 M | 10^−3 to 10^−4 M | – |
| CFP-PahS (natural protein) | – | – | – | – | FRET efficiency [9]: 19.7% |

Reference: paper PMC10570129 (iScience, 2023)
